One assay relates to PRRSV GD-XH strain. Put plainly: Antiviral activity by indirect immunofluorescence assay. To be noted: MARC-145 cells; for EC50: Porcine reproductive and respiratory syndrome virus, MARC145, PRRSV GD-XH (0.05 MOI), IFA at 48 hpi; for Selectivity index (SI): ratio of CC50 to EC50, PRRSV GD-XH. It counts as cell-based, porcine reproductive and respiratory syndrome virus.
The test system of a further assay is PRRSV CH-1a strain. Put plainly: Antiviral activity by IFA, PRRSV CH-1a in MARC-145 cells. To be noted: Porcine reproductive and respiratory syndrome virus, MARC145. In kind it is cell-based. In a few lines: (§1)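 MARC-145 monolayers infected at 0.05 MOI for 2 h at 37 °C. Inoculum removed and fresh medium with serial compound concentrations added. Cells then fixed in 4% paraformaldehyde, permeabilized with Triton X-100, blocked with BSA and stained for N protein (mAb 4A5, 1:400, 4 °C overnight), with Alexa 568 secondary and DAPI. Red and blue ODs digitized; protection % derived against DMSO wells. EC50 by nonlinear regression; three independent experiments.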

For another assay, the system named is PRRSV VR2332 strain. The assay is described as follows: Antiviral activity by IFA, PRRSV VR2332 in MARC-145 cells. It counts as cell-based. To be noted: Porcine reproductive and respiratory syndrome virus, MARC145. In a few lines:
as §1

Another assay deals with PRRSV NADC30-like strain. Put plainly: Antiviral activity by IFA, PRRSV NADC30-like in MARC-145 cells. In kind it is cell-based. As to conditions: Porcine reproductive and respiratory syndrome virus, MARC145. An outline of the steps:
as §1

With `NC(=O)c1ncn([C@@H]2O[C@H](CO)[C@@H](O)[C@H]2O)n1` [Ribavirin], the EC50 with PRRSV GD-XH strain was 23.7 ± 3.1 µM; in the assay on PRRSV CH-1a strain, 31.5 ± 2.8 µM; in the assay with PRRSV VR2332 strain, 22.3 ± 3.1 µM; in the assay on PRRSV NADC30-like strain, 16.8 ± 2.1 µM. The “Selectivity index (SI)” value in the assay on PRRSV GD-XH strain is over 27.
In the same order, the values of `C[C@H]1[C@H](C)CC[C@]2(C(=O)O)CC[C@]3(C)C(=CC[C@@H]4[C@@]5(C)CC[C@H](O)C(C)(C)[C@@H]5CC[C@]43C)[C@H]12` [UA, Ursolic acid] are 8.03 ± 0.93 µM, 11.3 ± 0.78 µM, 5.66 ± 0.52 µM, 5.03 ± 0.35 µM and 8.1.

Values taken from article PMC9054602 (RSC Advances, 2020).
